Screens: PubChem, several laboratories
VIM-2 inhibitor: blocks Pseudomonas aeruginosa VIM-2 metallo-beta-lactamase. inhibition, % at 5.6 µM. hit rate 0.89% among 290,000. purified VIM-2, nitrocefin hydrolysis, epi-absorbance fluorescence. AID 1527;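 active = inhibition above the mean of all tested compounds plus 3 SD, cutoff set per screening run, cut at about 7.5% in these data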;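 note: red hydrolysis product quenches plate fluorescence so inhibitors raise well fluorescence; 0% = enzyme with DMSO and 100% = DMSO without enzyme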
NALP1 yeast inh: NALP1 inhibition. inhibition, % at 10 µM. AID 2071. hit rate 0.61% among 280,000. S. cerevisiae NALP1/ASC/caspase-1 growth, X-gal OD620, 72 h; in the data active = inhibition mostly above about 24%, no sharp cut-off; inactive = mostly below about 32%
NLRP3 yeast inh: NALP3 inhibition in yeast; Yeast reconstituted NLRP3/ASC/caspase-1, beta-gal luminescence, 24 h; hit rate 0.39% among 330,000; AID 2825; inhibition, % at 10 µM;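 active = inhibition of 50% or more; inactive = inhibition below 50%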;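 note: plate controls were induced DMSO wells for no effect and uninduced yeast grown without galactose for full effect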
Mot1-301 SUMO: inhibitors of SUMOylation pathway: yeast Mot1-301 growth rescue; hit rate 1% among 320,000; growth rescue, % at 18.8 µM; S. cerevisiae Mot1-301 growth rescue, ATP luminescence, 38.5C; percent above DMSO median, 100 means doubled; AID 2716;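 active = every valid replicate shows activation above 250% relative to neutral control wells; inactive = the rest, any valid replicate at or below 250%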;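 note: OY570 slx delta 5 strain wells were the positive control but not used for scaling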
IMP-1 inhibitor: blocks Pseudomonas aeruginosa IMP-1 metallo-beta-lactamase | purified IMP-1, nitrocefin hydrolysis, epi-absorbance fluorescence | inhibition, % at 5.6 µM | hit rate 0.45% among 290,000;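 active = inhibition above the mean plus 3 SD of all compounds in the same screening run, cut at about 4.5% in these data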;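 note: 0% = IMP-1 with DMSO and 100% = DMSO wells lacking enzyme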
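system = purified recombinant IMP-1 beta-lactamase | amount = 0.2 nM IMP-1, as dispensed | medium = HEPES buffer pH 7.1 with ZnSO4 and Brij 35 | times = 25 °C, 15 min preincubation, 25 min reaction | detection = plate fluorescence quenching by hydrolysis product, ex 480/em 530 nm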
PolyA inh: yeast polyadenylation inhibition; S. cerevisiae SKY197-pL101 polyadenylation reporter, beta-gal luminescence; efflux-impaired pdr1/pdr3 knockout yeast; score 100 = 6 SD above DMSO; activity score, % at 12 µM; hit rate 0.02% among 300,000;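 active = lowest replicate activity score at least 50, where 100 means six control SD above control mean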;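 note: yeast exposed to compound for 9 h at 30 °C; higher score means more reporter readthrough which indicates perturbed polyadenylation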
NALP3 confirm: NALP3 inhibition confirmation in yeast. shares compounds with NLRP3 yeast inh. yeast expressing human NALP3, luminescence. inhibition, % at 10 µM. hit rate 81% among 1,300. AID 435006; in the data active = inhibition above about 48%
Casp1-ASC yeast: caspase-1-ASC yeast counter-screen hit; inhibition, % at 10 µM; hit rate 66% among 1,000; yeast expressing Caspase-1-ASC, luminescence counter screen; shares compounds with NLRP3 yeast inh
NALP3 yeast rt: confirmation retest of NALP3 inhibitors in yeast | shares compounds with NLRP3 yeast inh | yeast expressing human NALP3, luminescence read-out | inhibition, % at 10 µM | hit rate 53% among 1,000 | AID 488794
An asterisk follows results filed as active; ? = inconclusive; / = not tested or not shown. The list is not random: actives were taken first. Their share in the collection is about 2.9%. Cut-off read from the data, not from the text of the source, unless noted: active = inhibition above about 50%; inactive = the rest.

SMILES	VIM-2 inhibitor	NALP1 yeast inh	NLRP3 yeast inh	Mot1-301 SUMO	IMP-1 inhibitor	PolyA inh	NALP3 confirm	Casp1-ASC yeast	NALP3 yeast rt
CCN1CCN(c2ccc(Cl)cc2NC(=O)c2ccc(-n3nc(C)cc3C)cc2)CC1	/	/	51.3*	16.3	/	/	44.2	39.0	32.1
CN(CCOc1ccc(Cl)cc1)C(=O)c1cc(-c2ccco2)nc2ccccc12	/	/	20.2	-1.9	/	-9.0	/	/	/
Cc1cc(=O)oc2c(CN3CCCC3)c(O)c(Cl)cc12	-2.8	-0.4	6.2	2.5	-1.8	1.1	/	/	/
O=C1CCC(C(=O)N2CCCC(Nc3ccc(F)cc3)C2)=NN1 (stereo unspecified)	-3.3	9.0	9.7	2.5	-1.9	9.3	/	/	/
CCCSc1ccc([C@H]2N[C@@](C)(C(=O)OC)[C@H]3C(=O)N(C)C(=O)[C@@H]23)cc1	/	/	51.3*	20.6	/	21.6	47.8	16.4	15.6
Nc1nnnn1CC(=O)N/N=C/c1cc([N+](=O)[O-])ccc1Cl	-0.3	-0.6	4.9	-2.2	-0.4	-10.3	/	/	/
Cc1ccc2c(c1)C(CCN)C(=O)N2Cc1ccccc1 (stereo unspecified)	-1.4	25.9	50.5*	0.2	-1.3	-5.6	68.5*	51.9*	50.6*
C/C(=N\NC(=O)c1nnn(-c2nonc2N)c1CN1CCCCC1)c1ccccc1O	-1.3	-4.9	7.0	-12.2	-0.6	-3.8	/	/	/
O=C1CNC(=S)N1c1nc2ccccc2s1	-2.2	/	53.6*	12.0	-1.4	?	62.5*	53.7*	59.0*
CC(C)(C)c1ccc(C(=O)NNc2ccc(F)cc2F)cc1	-2.0	/	53.2*	178.0	-3.1	-2.2	44.3	/	/
O=C(Nc1cccc(Cl)c1)c1ccccc1	/	/	82.6*	6.0	/	/	92.6*	91.4*	82.6*
Clc1ccccc1Cn1nnc2c(Nc3ccccc3)ncnc21	-3.8	-5.9	61.6*	8.4	-3.5	4.9	73.8*	55.0*	56.7*
COc1ccc2c(CC(=O)Nc3ccccc3OC)coc2c1	-3.8	-12.6	36.0	-1.2	-2.2	-6.6	/	/	/
COc1cccc(NS(=O)(=O)c2ccc(Br)s2)c1	-0.8	9.3	52.9*	17.1	-2.8	4.6	63.2*	47.1	30.3
Cc1ccccc1-c1nc(CS(=O)(=O)CC(=O)N2CCN(C)CC2)c(C)o1	2.4	12.6	17.0	4.4	-2.4	1.9	/	/	/
CC1CCCN(C(=O)CCS(=O)(=O)c2ccc3c(c2)NC(=O)C(C)S3)C1 (stereo unspecified)	-0.7	6.7	-5.8	-0.4	-1.1	6.6	/	/	/
O=C1C2C3C=CC(C3=C3CCCCC3)C2C(=O)N1c1ccccc1 (stereo unspecified)	-2.6	7.3	57.7*	63.0	-5.0	-15.6	65.0*	39.8	30.1
CC(C)Nc1ncnc2c1cnn2-c1ccccc1	1.8	34.0	58.2*	35.3	-2.5	19.1	65.2*	37.8	35.5
Nc1cc(N2CCCCC2)c([N+](=O)[O-])cc1Cl	-2.8	35.6	50.5*	/	-1.4	-27.2	9.2	/	/
CCC(Oc1ccccc1)C(=O)Nc1cc(C(F)(F)F)ccc1N1CCOCC1 (stereo unspecified)	/	/	0.4	-18.7	/	11.4	/	/	/
CCN(CC(=O)Nc1ccc(NC(C)=O)cc1)C(=O)c1ccc2c(c1)S(=O)(=O)N=C1CCCCCN12	/	/	11.5	2.6	/	4.6	/	/	/
C=C1CCN([C@@H](Cc2ccccc2)C(=O)NCCCc2ccccc2)S(=O)(=O)c2ccccc21	/	/	0.1	5.4	/	0.9	/	/	/
COC(=O)c1cc(NS(=O)(=O)c2ccc(F)cc2)ccc1N1CCOCC1	-4.7	-9.0	2.4	9.7	-2.0	-13.0	/	/	/
O=C(/C=C/c1c(F)cccc1Cl)c1ccc(O)cc1	-1.4	7.5	91.0*	59.3	-2.1	?	87.2*	58.2*	47.3
COc1ccccc1NS(=O)(=O)c1ccc2oc(N)nc2c1	0.5	20.3	2.3	-0.5	-1.9	30.7	/	/	/
SMILES	VIM-2 inhibitor	NALP1 yeast inh	NLRP3 yeast inh	Mot1-301 SUMO	IMP-1 inhibitor	PolyA inh	NALP3 confirm	Casp1-ASC yeast	NALP3 yeast rt
CCOc1ccc(/C=C2\SC(=S)NC2=O)cc1OC	-2.8	-16.2	25.4	46.2	-3.7	-11.9	/	/	/
O=C(CSc1cccc[n+]1[O-])N1CCCCCC1	-2.1	21.3	-0.9	-0.5	-1.4	-6.4	/	/	/
CCn1c(SCC(=O)OC2CCCCC2)nc2ccccc2c1=O	-0.7	25.3	51.4*	78.6	0.2	-14.1	71.2*	50.3*	49.1
CN1CCSc2ccc(C(=O)Nc3cccc(F)c3)cc21	-2.3	12.0	66.7*	-2.4	-2.5	-0.7	82.5*	/	/
Cc1cc(C(=O)O)cc(S(=O)(=O)NNC(=O)c2cccs2)c1C	-1.4	20.7	-3.9	-1.4	-3.3	-12.3	/	/	/
COc1cccc(NC(=O)c2ccccc2)c1	/	/	53.0*	-16.4	/	/	72.0*	48.8	54.1*
O=C(Nc1ccccc1)C1C(c2ccccc2)C1(Cl)Cl (stereo unspecified)	-1.1	8.8	59.0*	5.6	-2.5	1.8	71.8*	64.2*	59.8*
O=[N+]([O-])c1ccc(Cl)c(-c2ccc(/C=N/c3c(-c4ccco4)nc4ccccn34)o2)c1	-1.5	4.5	30.8	10.9	-1.6	-6.6	/	/	/
O=C(Nc1ccc(F)c(F)c1)C1CCN(S(=O)(=O)c2cccs2)CC1	/	/	17.9	7.5	/	/	/	/	/
CC1(C)CC(c2nc(-c3ccc([N+](=O)[O-])cc3)cs2)CCO1 (stereo unspecified)	-1.7	-2.6	-107.0	4.8	-2.6	-15.3	-16.4	/	/
CC(=O)OCC(=O)C1CCC2C3CC=C4CC(O)CCC4(C)C3CCC12C (stereo unspecified)	/	/	74.1*	461.8*	/	/	80.7*	77.3*	65.9*
O=S(=O)(c1cccc(Br)c1)N1CCN(CCc2ccccc2)CC1	-2.0	-6.9	52.9*	-29.9	-2.9	-11.0	70.8*	51.7*	48.8
O=C(Nc1cccc(F)c1)c1ccc2c(c1)OCCO2	-5.4	11.5	67.2*	478.7*	-4.2	35.3	69.7*	61.7*	60.0*
O=C1CC(N2CCN(S(=O)(=O)c3ccccc3F)CC2)C(=O)N1c1ccc(F)cc1F (stereo unspecified)	/	/	17.9	23.4	/	/	/	/	/
C[C@H](NC(=O)c1[nH]cnc1C(=O)Nc1ccc(Cl)cc1)C(=O)OC(C)(C)C	/	/	58.4*	12.2	/	9.6	65.4*	30.1	24.6
CC(=O)Oc1ccc2nc(/C=C/c3ccccc3)oc(=O)c2c1	-2.6	8.1	33.0	62.2	-5.4	-1.2	/	/	/
C/C(=N\Nc1ncc(Br)cn1)c1cccc([N+](=O)[O-])c1	-1.2	4.9	50.7*	-11.5	-2.1	7.5	61.0*	63.5*	49.2
